The values below come from the array DNA melting data of Ke et al. (doi:10.1101/2024.01.08.574731).

Data set [1] in a line: folding enthalpy; higher = less favourable; fluorescence melt of hairpins on a sequencing array, two-state fit. Particulars: sodium 0.088 M. In outline: (§1)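 On a sequenced MiSeq flow cell, library hairpins with annealed Cy3 and quencher oligos were imaged for Cy3 fluorescence in 2.5 °C steps up to 60 °C, in 50 mM Na-HEPES pH 8.0, 25 mM NaCl. Normalisation used pre-quench Cy3 and control constructs. Bootstrapped two-state fits gave melting temperature and folding enthalpy, combined by inverse variance across four replicates and with fitted temperatures raised by 9.35 °C to match UV melts.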

Data set [2] in a line: melting temperature; fluorescence melt of hairpins on a sequencing array, two-state fit, raised by 9.35 °C to match UV melts. Particulars: sodium 0.088 M. The procedure, abridged: as §1

For GCAGTTACGAAAGTATGC (((..(((....)))))), the folding enthalpy in data set [1] was -90.5 kJ/mol. Moreover, the Tm in data set [2] is 33.9 °C.
The like results for GCAGTTCGAAAGAAATGC (((.(((....))).))) were, in that order, -154 kJ/mol and 54.2 °C.
For GCAGTTGCGAAAGCATGC (((..(((....)))))) the same measures were -70.3 kJ/mol and 42 °C.
The like results for GCAGTTGGAAACAGTTGC (((..((....))..))) were, in that order, -57.6 kJ/mol and 29.7 °C.
Take GCATACACGAAAGTGTGC (((..(((....)))))): in data set [1], the folding enthalpy is -67.2 kJ/mol. Also, in data set [2], the Tm worked out at 45.9 °C.
For GCATACCGAAAGGTGTGC (((.(((....))).))) the same measures were -181 kJ/mol and 63.3 °C.
Take GCATACGAAAGTAACTGC ((((((....)))..))): the folding enthalpy in data set [1] is -57 kJ/mol. The Tm in data set [2] is 31.1 °C.
The like results for GCATACGAAAGTAATGC ((((((....))).))) were, in that order, -148 kJ/mol and 50.1 °C.
For GCATACGAAAGTACTGC ((((((....))).))) the same measures were -93.8 kJ/mol and 41.4 °C.
For GCATACGAAAGTACTTGC ((((((....)))..))), the folding enthalpy in data set [1] was -49.1 kJ/mol. The Tm in data set [2] was determined as 30.8 °C.
For GCATACGAAAGTAGATGC ((((((....)))..))) the same measures were -114 kJ/mol and 41.1 °C.
The like results for GCATACGAAAGTAGGTGC ((((((....)))..))) were, in that order, -113 kJ/mol and 40.4 °C.
Regarding GCATAGCGAAAGCAATGC ((((.((....)).)))), the folding enthalpy in data set [1] is -96.8 kJ/mol. In data set [2], the Tm came out at 60.4 °C.
The like results for GCATAGCGAAAGCCGTGC (((..((....))..))) were, in that order, -73.3 kJ/mol and 39.6 °C.
For GCATAGCGAAAGCGAAGC ((.(.((....)).).)) the same measures were -94.8 kJ/mol and 58.1 °C.
For GCATAGCGAAAGCGTTGC (((..((....))..))) the same measures were -113 kJ/mol and 56.8 °C.
Consider GCATAGCGAAAGCTAAGC ((.((((....)))).)), for which, in data set [1], the folding enthalpy was -67.8 kJ/mol. In addition, the Tm in data set [2] was 51.2 °C.
Regarding GCATAGCGAAAGCTGGGC ((..(((....)))..)), in data set [1], the folding enthalpy is -75.7 kJ/mol. Besides, in data set [2], the Tm was determined as 56.5 °C.
For GCATAGCGAAAGCTTTGC (((.(((....))).))) the same measures were -175 kJ/mol and 53.4 °C.
For GCATAGGAAACTATGC ((((((....)))))) the same measures were -148 kJ/mol and 53.7 °C.
On to GCATAGGGAAACTTGTGC (((.(.(....).).))), for which the folding enthalpy in data set [1] is -54.5 kJ/mol. Also, in data set [2], the Tm stood at 29.9 °C.
For GCATATGCGAAAGCATGC (((..(((....)))))) the same measures were -61.7 kJ/mol and 48.2 °C.
For GCATATGGAAACATACGC ((.((((....)))).)) the same measures were -110 kJ/mol and 35.4 °C.
The like results for GCATATTCGAAAGAATGC (((..(((....)))))) were, in that order, -78.2 kJ/mol and 34 °C.
As to GCATCACCGAAAGGTTGC (((..(((....)))))), the folding enthalpy in data set [1] is -80 kJ/mol. The Tm in data set [2] was found to be 37.4 °C.
For the sequence GCATCCCGAAAGGGTGC (((.(((....)))))), the folding enthalpy in data set [1] is -64.7 kJ/mol. Further, in data set [2], the Tm was 61.5 °C.
Consider GCATCCCGAAAGGGTTGC (((.(((....))).))), for which the folding enthalpy in data set [1] was -126 kJ/mol. The Tm in data set [2] was determined as 60.1 °C.
For GCATCCGAAAGGACTTGC ((((((....)))..))) the same measures were -81.3 kJ/mol and 32.9 °C.
For GCATCGACGAAAGTCTGC (((..(((....)))))) the same measures were -65.9 kJ/mol and 33.6 °C.
The like results for GCATCGCCGAAAGGCTGC (((..(((....)))))) were, in that order, -59 kJ/mol and 43.4 °C.
For the sequence GCATCGCGAAAGCCACGC ((.(.((....)).).)), the folding enthalpy in data set [1] is -42.7 kJ/mol. In data set [2], the Tm was 26.5 °C.
For GCATCGCGAAAGCGACGC ((.((((....)))).)) the same measures were -89.7 kJ/mol and 63.9 °C.
As for GCATCGCGAAAGCGCAGC ((..(((....)))..)), the folding enthalpy in data set [1] was -52.7 kJ/mol. Further, in data set [2], the Tm is 39.9 °C.
The like results for GCATCGCGAAAGCGTGC (((.(((....)))))) were, in that order, -82.5 kJ/mol and 63.8 °C.
The like results for GCATCGCGAAAGCGTTGC (((.(((....))).))) were, in that order, -185 kJ/mol and 58.5 °C.
For GCATCGCGAAAGCTAGGC ((.(.((....)).).)) the same measures were -58.5 kJ/mol and 42.8 °C.
